Legend:
[1] = melting temperature; fluorescence melt of hairpins on a sequencing array, two-state fit, raised by 9.35 °C to match UV melts; details: sodium 0.088 M
How it was run: (§1)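 Bootstrapped two-state fits yielded melting temperature and folding enthalpy for library hairpins. Cy3 fluorescence, with annealed Cy3 and quencher oligos, was imaged on a sequenced MiSeq flow cell in 50 mM Na-HEPES pH 8.0, 25 mM NaCl in 2.5 °C steps up to 60 °C, and normalised to pre-quench Cy3 and to control constructs. Four replicates were combined by inverse variance, and fitted temperatures were raised by 9.35 °C to match UV melts.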

[2] = folding enthalpy; higher = less favourable; fluorescence melt of hairpins on a sequencing array, two-state fit; details: sodium 0.088 M
How it was run: as §1

Sequence | Tm [1] | folding enthalpy [2]
CGAATCGGAAACGAATCG (((.(((....))).))) | 44.7 °C | -37.4 kcal/mol
CGAATCGGAAACGATCG (((.(((....)))))) | 45.6 °C | -32.4 kcal/mol
CGACACGGAAACGTATCG (((.(((....))).))) | 42.3 °C | -28.1 kcal/mol
CGACACGGAAACGTTTCG (((.(((....))).))) | 44.8 °C | -33.7 kcal/mol
CGACCCGGAAACGGATCG (((.(((....))).))) | 48.8 °C | -33.4 kcal/mol
CGACCCGGAAACGGCTCG (((.(((....))).))) | 40.1 °C | -23.7 kcal/mol
CGACCGGAAACGGAATCG ((((((....)))..))) | 35.7 °C | -14.3 kcal/mol
CGACCGGAAACGGACTCG ((((((....)))..))) | 30.7 °C | -12.9 kcal/mol
CGACCGGAAACGGGATCG ((((((....)))..))) | 38.8 °C | -15.7 kcal/mol
CGACCGGAAACGGGTTCG ((((((....)))..))) | 38.9 °C | -21.4 kcal/mol
CGACCGGAAACGGTATCG ((((((....)))..))) | 33.6 °C | -13.6 kcal/mol
CGACTCCGGAAACGGTCG (((..(((....)))))) | 38.4 °C | -24.1 kcal/mol
CGAGAACGGAAACGTTCG (((..(((....)))))) | 52.9 °C | -25.3 kcal/mol
CGAGCACGGAAACGTTCG (((..(((....)))))) | 36.7 °C | -13.5 kcal/mol
CGAGCGGAAACGCTTCG ((((((....))).))) | 50.6 °C | -15 kcal/mol
CGAGGCGGAAACGCTTCG (((.(((....))).))) | 55.3 °C | -35.3 kcal/mol
CGATACCGGAAACGGTCG (((..(((....)))))) | 35.1 °C | -12.3 kcal/mol
CGATACGGAAACGTTCG (((.(((....)))))) | 42.3 °C | -28.6 kcal/mol
CGATCCGGAAACGGTCG (((.(((....)))))) | 50.5 °C | -29.1 kcal/mol
CGATCGGAAACGACGTCG ((((((....)))..))) | 40.8 °C | -18.6 kcal/mol
CGATCGGAAACGAGGTCG ((((((....)))..))) | 31 °C | -13.5 kcal/mol
CGATCGGAAACGAGTCG ((((((....))).))) | 39.9 °C | -24.7 kcal/mol
CGATCGGAAACGAGTTCG ((((((....)))..))) | 34.3 °C | -20.5 kcal/mol
CGATGCGGAAACGCCTCG (((.(((....))).))) | 48.1 °C | -40.4 kcal/mol

Sequence | Tm [1] | folding enthalpy [2]
CGATGCGGAAACGCTTCG (((.(((....))).))) | 53 °C | -41.7 kcal/mol
CGATGGCGGAAACGCTCG (((..(((....)))))) | 38.5 °C | -15.8 kcal/mol
CGATTCGGAAACGATCG (((.(((....)))))) | 44 °C | -32.8 kcal/mol
CGCAACGGAAACGTGGCG (((.(((....))).))) | 57.7 °C | -46.5 kcal/mol
CGCAAGAAATTGCG (((((....))))) | 53.3 °C | -29.6 kcal/mol
CGCACCGGAAACGGCGCG (((.(((....))).))) | 60.9 °C | -52.1 kcal/mol
CGCACGGAAACGTCCGCG ((((((....)))..))) | 41.2 °C | -19.1 kcal/mol
CGCACGGAAACGTCGGCG ((((((....)))..))) | 46.6 °C | -24 kcal/mol
CGCACTCGGAAACGAGCG (((..(((....)))))) | 39.9 °C | -14.1 kcal/mol
CGCAGCGGAAACGCCGCG (((.(((....))).))) | 58 °C | -34 kcal/mol
CGCAGGAAACTGCG (((((....))))) | 60.3 °C | -25.9 kcal/mol
CGCAGTCGGAAACGAGCG (((..(((....)))))) | 36 °C | -10.9 kcal/mol
CGCATACGGAAACGTGCG (((..(((....)))))) | 48.9 °C | -30.2 kcal/mol
CGCCATCGGAAACGAGCG (((..(((....)))))) | 37 °C | -18.1 kcal/mol
CGCCCGGAAACGGAGCG ((((((....))).))) | 58.3 °C | -31.8 kcal/mol
CGCCCGGAAACGGCCGCG ((((((....)))..))) | 43.8 °C | -19.6 kcal/mol
CGCCCGGAAACGGGAGCG ((((((....)))..))) | 55.3 °C | -15.3 kcal/mol
CGCCGCGGAAACGCAGCG (((.(((....))).))) | 59 °C | -37.5 kcal/mol
CGCCTACGGAAACGTGCG (((..(((....)))))) | 39.4 °C | -23.2 kcal/mol
CGCCTCCGGAAACGGGCG (((..(((....)))))) | 48.1 °C | -25.6 kcal/mol
CGCGACGGAAACGTAGCG (((.(((....))).))) | 58.6 °C | -38.6 kcal/mol
CGCGACGGAAACGTGGCG (((.(((....))).))) | 56.9 °C | -49 kcal/mol
CGCGACGGAAACGTTGCG (((.(((....))).))) | 61 °C | -54.2 kcal/mol
CGCGCCGGAAACGGGCG (((.(((....)))))) | 60.4 °C | -26.4 kcal/mol

Reference: the array DNA melting data of Ke et al. (doi:10.1101/2024.01.08.574731)
